The sample as a whole holds a higher share of hits than the screen did.
XBP1 UPR activ – activators of adaptive XBP1 UPR arm, primary screen, cell-based, CHO-XBP1 luciferase reporter, luminescence, uHTS. 330,000 compounds, 0.33% hits. activation, % at 20 µM. IRE1-XBP1 UPR activation; percent of tunicamycin response, DMSO as zero;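 active means versus positive control, 20 µM dose yields 30% or more activation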
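Material – CHO cell line with stable XBP1 luciferase reporter · Buffer or medium – F12 plus 10% FBS · Compound – single point, 20 µM final compound, 1% DMSO · Schedule – 16-18 h cell attachment at 37 °C, then 6 h compound exposure · Signal – Steady-Glo luminescence read · Benchmarks – high control tunicamycin 10 µg/mL final, low control DMSO vehicle only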
CHOP UPR activ – activators of apoptotic CHOP UPR arm, primary screen, cell-based, CHO-CHOP luciferase reporter, luminescence, uHTS | UPR activation; percent of tunicamycin response over DMSO baseline | activation, % at 10 µM | 330,000 compounds, 0.34% hits | AID 449763, 2010;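 active means at 10 µM dose, activation of 40% or more, normalized to positive control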
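Test system: CHO-CHOP cells, stable luciferase reporter of PERK-eIF2a-CHOP signalling | Quantity: 500 CHO-CHOP cells per well | Buffer or medium: F12 plus 10% serum | Compound dosing: 10 µM single point, 0.5% DMSO | Schedule: 6 h compound treatment, 37 °C | Signal: Luciferase luminescence | Control set: Tunicamycin high control, DMSO low control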
Bfl-1 A1 inh – caspase 3/7 activation in MEF A1-2A-BIM cells, primary screen, A1 inhibitor project, cell-based, luminescence, HTS | Caspase-Glo 3/7 luminescence, 3 h; percent of clofoctol response, vehicle zero | caspase activation, % (concentration not given with the values) | 330,000 compounds, 0.066% hits | AID 2462, 2010;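 active means over half of replicate activation scores above 10%, or exactly half above 10 with the replicate mean above 10; inconclusive means replicate mean below 10 yet half the replicates above 10; inactive means over half of replicates below 10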
CHOP inh – inhibitors of CHOP promoter induction, primary screen, cell-based, unfolded protein response, luciferase reporter | 220,000 compounds, 3.8% hits | inhibition, % at 10 µM | CHO-K1 CHOP-promoter luciferase, tunicamycin-induced, 15-18 h;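 active means compounds that reduced the stress-induced luciferase reporter signal by more than about 70% of percent inhibition, limit read from the data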
UPR XBP1 confirm – IRE1-XBP1 UPR arm activators, confirmation, cell-based, CHO-XBP1 luciferase reporter, luminescence, single concentration. AID 485299, 2010. 1,000 compounds, 63% hits. shares compounds with XBP1 UPR activ. activation, % at 20 µM;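 active means reporter signal at least 30% of the positive control's activation in two or more of four replicate wells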
Of the large screens only hits and unclear results are named; the others gave an inactive call (follow-up assays come after a bar, where shown).

COc1ccc(S(=O)(=O)N2c3cc(Cl)ccc3Oc3nc4ccccc4nc32)cc1	XBP1 UPR activ 39 (no result: CHOP inh) | UPR XBP1 confirm 31
Cc1nn(CC(=O)NC(=O)NC2CCCCC2C)c(=O)c(C#N)c1C (stereo not given)	none (no result: CHOP inh)
Cc1cc(NC(=O)c2cncc(Br)c2)ccc1NC(=O)c1cc2ccccc2o1	XBP1 UPR activ 35 (no result: CHOP inh) | UPR XBP1 confirm 81
O=c1cc(CN2CCN(c3ccc(F)cc3)CC2)c2cc3c(cc2o1)CCCC3	XBP1 UPR activ 100 | UPR XBP1 confirm 96
S=C(Nc1ccccc1Cl)Nc1ccc(Cl)cc1Cl	none
Oc1cc2c(cc1CN1CCN(c3ncccn3)CC1)OCO2	Bfl-1 A1 inh inconclusive (no result: CHOP inh)
Cc1ccc(C(=O)Nc2ccc(N3CCCCC3)cc2)cc1	none (no result: CHOP inh)
COC(=O)c1c(NC(C)=O)sc(C(=O)Nc2ccccc2)c1C	none
Cc1ccc(SC(=O)COc2ccccc2C)cc1	XBP1 UPR activ 49, CHOP inh 75 | UPR XBP1 confirm inactive
CC1CCC(C(C)C)C(OC(=O)CSc2nccc(=O)[nH]2)C1 (stereo not given)	none
COc1cccc(/C=C/c2ccc3cccc(O)c3n2)c1OC	none (no result: CHOP inh)
Oc1[nH]c2ccccc2c1N=Nc1nc(Nc2ccccc2)nc(N2CCOCC2)n1	XBP1 UPR activ 86 | UPR XBP1 confirm inactive
O=S(=O)(Nc1ccc(OC(F)F)cc1)c1ccc(-c2ccon2)s1	none (no result: CHOP inh)
Cc1c(CCOC(=O)CC23CC4CC(CC(C4)C2)C3)sc[n+]1CC(=O)c1ccc(Br)cc1	XBP1 UPR activ 34 | UPR XBP1 confirm inactive
O=C(Cc1ccccc1)NCC(=O)OCc1cccc([N+](=O)[O-])c1	none (no result: CHOP inh)
CC1(C)CC(=O)C(C=Nc2ccc(C(=O)c3ccccc3)cc2N=CC2=C(O)CC(C)(C)CC2=O)=C(O)C1	XBP1 UPR activ 180 | UPR XBP1 confirm 268
O=C(O)c1cc(-c2ccncc2)nc2ccc(S(=O)(=O)N3CCOCC3)cc12	none
COc1cccc(NC(=O)CSc2nc3c([nH]c4ccccc43)c(=O)n2C)c1	XBP1 UPR activ 35 | UPR XBP1 confirm inactive
C#CCOCCOCCOCCNc1nc(N2CCN(C(=O)CCCCCCCCCCNC(=O)[C@H](CCCCN)n3cc(C[C@@H](C)CC)nn3)CC2)nc(N2CCN(C(=O)CCCCCCCCCCNC(=O)[C@H](CCCN=C(N)N)n3cc(C[C@@H](C)CC)nn3)CC2)n1	XBP1 UPR activ 31 (no result: CHOP inh) | UPR XBP1 confirm 29
Cn1cc(/C=C(\C#N)C(=O)Nc2cccc([N+](=O)[O-])c2)c2ccccc21	XBP1 UPR activ 79 | UPR XBP1 confirm 73
COc1ccc2[nH]c3c(c2c1)CCN1C(=O)C(CC(=O)NC/C=C(\C)CCC=C(C)C)C[C@H](C(=O)N2CCOCC2)[C@@]31CCC1CCCC1 (stereo not given in full)	XBP1 UPR activ 47 (no result: Bfl-1 A1 inh, CHOP inh) | UPR XBP1 confirm 58
CS(=O)(=O)N(CC(=O)N1CCc2ccccc2C1)c1ccccc1F	none (no result: CHOP inh)
COc1ccccc1-c1cc(-c2ccccc2)nc(SC(C(N)=O)c2ccccc2)c1C#N (stereo not given)	XBP1 UPR activ 70, CHOP inh 76 | UPR XBP1 confirm 46
COc1ccc(OC)c(-c2nnc3n2N=C(c2ccc(OC)c(OCC4CC4)c2)CS3)c1	XBP1 UPR activ 32 (no result: CHOP inh) | UPR XBP1 confirm 35
CCCCNc1c(-c2ccc(SC(C)CC)cc2)nc2cnccn12 (stereo not given)	XBP1 UPR activ 57 (no result: CHOP inh) | UPR XBP1 confirm 50
O=C(NC1CCCCC1)c1cccc2c1C(=O)c1ccc(-c3ccc(OC(F)(F)F)cc3)cc1S2(=O)=O	XBP1 UPR activ 75, Bfl-1 A1 inh inconclusive (no result: CHOP inh) | UPR XBP1 confirm 67
Cc1cccc(C(=O)NCc2nnc(SCC(=O)Nc3nncs3)n2C)c1	none (no result: CHOP inh)
CC1(C)CC[C@@]23CC[C@]4(C)[C@@](OC2=O)(C3C1)[C@H]1O[C@H]1C1[C@@]2(C)CC[C@H](O)C(C)(C)C2CC[C@]14C (stereo not given in full)	XBP1 UPR activ 50 (no result: CHOP inh) | UPR XBP1 confirm 46
O=C(O)CC1(CC(=O)NCc2ccc(Cl)cc2)CCCCC1	none (no result: CHOP inh)
CCn1c(/C=C/c2ccc(O)c(O)c2)nc2ccccc2c1=O	XBP1 UPR activ 37 (no result: CHOP inh) | UPR XBP1 confirm inactive
COc1ccc(Nc2nc(=O)c3cc([N+](=O)[O-])ccc3s2)cc1	none (no result: XBP1 UPR activ, CHOP UPR activ, Bfl-1 A1 inh)
O=S(=O)(c1ccc2nc(-c3ccccc3)[nH]c2c1)N1CCN(c2ccc(Cl)cc2)CC1	XBP1 UPR activ 90, CHOP inh 105 | UPR XBP1 confirm 115
CCN(CC)C(=O)Cn1c(=O)n(-c2ccccc2)c(=O)c2c3c(sc21)CCC3	none
Cc1ccnc(N2CCC(C(=O)Nc3ccc4c(c3)CCC4)CC2)n1	none
COc1ccc2[nH]c3nc(SCc4nnc(-c5ccc(C)cc5)o4)nnc3c2c1	XBP1 UPR activ 71 | UPR XBP1 confirm 190
Brc1ccc(C2=Nn3c(nnc3-c3n[nH]c4c3CCC4)SC2)cc1	XBP1 UPR activ 37 (no result: CHOP inh) | UPR XBP1 confirm 49
COc1cc(/C=C(\C#N)C(=O)N2CCc3ccccc32)ccc1O	none
c1ccc(Nc2nc(-c3ccncc3)nc3ccccc23)cc1	none
CCCCCc1nnc(NC(=O)CN2C(=O)C3CCCCC3C2=O)s1 (stereo not given)	none (no result: CHOP inh)
O=C(Oc1ccc2c(c1)OCC2=O)c1ccccc1	XBP1 UPR activ 37 | UPR XBP1 confirm inactive
COc1cc(OC)cc(C(=O)Nc2ccccc2-c2nnn(CC(=O)Nc3cc(C)on3)n2)c1	XBP1 UPR activ 327 (no result: CHOP inh) | UPR XBP1 confirm inactive
N#Cc1ccsc1NC(=O)CCN1CCN(C(c2ccccc2)c2ccccc2)CC1	none (no result: CHOP inh)
Cc1ccc(NC(=O)CSc2nncn2N)cc1C	none (no result: CHOP inh)
COc1ccc(Br)cc1-c1nc2c(c(=O)[nH]c(=O)n2Cc2ccccc2)n1C	XBP1 UPR activ 50 (no result: CHOP inh) | UPR XBP1 confirm 65
CC(C)C(=O)N(c1cc2sc(=O)oc2c2ccccc12)S(=O)(=O)c1cccs1	XBP1 UPR activ 48 | UPR XBP1 confirm 49
COCCN(Cc1ccc(F)cc1)C(=O)c1cc2ccccc2oc1=O	none (no result: CHOP inh)
CCN(c1ccccc1)S(=O)(=O)c1cccc(C(=O)NCCOc2ccccc2OC)c1	none (no result: Bfl-1 A1 inh, CHOP inh)
